According to ChEMBL document CHEMBL2093137, “WHO-TDR NTD Screening”:
Values after ≈ are worked out from the molar mass of the structure shown.

Tests used:
Trypanosoma cruzi = test: WHO-TDR: Chagas disease; assay type: functional, organism-based, Homo sapiens; settings: MRC5
Procedure, shortened: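 Whole-organism screen of a 10,000-compound diverse library from Life Chemicals, filtered for drug-likeness and reactive groups, against intracellular amastigotes of Trypanosoma cruzi Tulahuen CL2 beta-galactosidase strain grown in MRC-5SV2 human lung fibroblast host cells. The assay followed previously published standard procedures, with a reference drug as positive control. Antiparasitic potency is reported as IC50.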

[1] = test system: Trypanosoma brucei brucei; test: WHO-TDR: Human African Trypanosomiasis (HAT); assay type: functional, organism-based; settings: Squib-427
Procedure, shortened: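 Screening used a 10,000-compound diverse library supplied by Life Chemicals and filtered for drug-likeness and reactive groups. Whole bloodstream-form parasites of Trypanosoma brucei Squib 427 strain were assayed according to previously published standard procedures, with reference drugs as positive controls. The reported measure is IC50, reflecting antiparasitic potency.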

Plasmodium falciparum K1 = test: WHO-TDR: Malaria; assay type: functional, organism-based, Homo sapiens; settings: Erythrocyte
Procedure, shortened: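 This whole-organism screen covered 10,000 drug-likeness-filtered and reactive-group-filtered compounds from Life Chemicals. The target was the Plasmodium falciparum K1 strain in human red blood cells, and the readout was antiplasmodial IC50.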

Leishmania infantum = test: WHO-TDR: Leishmaniasis; assay type: functional, organism-based, Mus musculus; settings: Macrophage
Procedure, shortened: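 The screened collection came from Life Chemicals: 10,000 diverse compounds selected after filtering for drug-likeness and reactive groups. Each was tested in a whole-organism assay against Leishmania infantum MHOM/MA(BE)/67 amastigotes inside murine peritoneal macrophages, using previously published standard procedures and a reference drug as positive control. Results are IC50 values for antiparasitic potency.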

[2] = WHO-TDR: Cytotoxicity; assay type: toxicity, cell-based; settings: human, MRC5 cells
Onchocerca ochengi = test: WHO-TDR: Onchocerciasis; assay type: functional; design: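 at 12.5 µM on microfilariae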
Procedure, shortened: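 A diverse library of 10,000 compounds from Life Chemicals, filtered for drug-likeness and reactive groups, was screened against whole microfilariae of Onchocerca ochengi or Onchocerca lienalis. These animal pathogens served as stand-ins for the human parasite. Activity is given as percent inhibition and as IC50.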

Brugia malayi = test: WHO-TDR: Lymphatic Filariasis; assay type: functional; design: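 tested at 10 µM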
Procedure, shortened: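 A diverse library of 10,000 compounds from Life Chemicals was screened against Brugia malayi microfilariae in a whole-organism assay. The library had been filtered for drug-likeness and reactive groups. Activity is given as percent inhibition and as IC50.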

| SMILES | IC50 (Trypanosoma cruzi) [µg/mL] | IC50 [1] [µg/mL] | IC50 (Plasmodium falciparum K1) [µg/mL] | IC50 (Leishmania infantum) [µg/mL] | IC50 [2] [µg/mL] | % Inhibition (Onchocerca ochengi) [%] | % Inhibition (Brugia malayi) [%] |
| --- | --- | --- | --- | --- | --- | --- | --- |
| COc1ccc(OC)c(Nc2nc(CC(=O)NCc3ccccc3Cl)cs2)c1 | 3.77 (≈ 9.02 µM) | > 12.5 | > 12.5 | 8.54 (≈ 20.4 µM) | 2.13 (≈ 5.1 µM) | 100 | 20 |
| O=C(Cc1csc(SCc2ccncc2)n1)N1CCN(c2ccccc2)CC1 | 4.2 (≈ 10.2 µM) | > 12.3 | > 12.3 | > 12.3 | > 12.3 | 100 | 0 |
| CN(C)c1ccc(NC(=O)Cc2csc(SCc3ccncc3)n2)cc1 | 3.47 (≈ 9.03 µM) | > 11.5 | > 11.5 | 3.65 (≈ 9.49 µM) | > 11.5 | 100 | 0 |
| CCOC(=O)N1CCN(C(=O)Nc2nc(CC(=O)Nc3nc4ccccc4s3)cs2)CC1 | > 14.2 | > 14.2 | > 14.2 | > 14.2 | > 14.2 | 100 | 20 |
| Cc1cc(-c2nnc(SCC(=O)Nc3cccc(C(F)(F)F)c3)o2)c(C)o1 | > 11.9 | 4.69 (≈ 11.8 µM) | > 11.9 | > 11.9 | > 11.9 | 100 | 0 |
| CC(C)c1ccc(Nc2ncnc3[nH]ncc23)cc1 | 4.44 (≈ 17.5 µM) | > 7.6 | > 7.6 | 5.18 (≈ 20.4 µM) | > 7.6 | 100 | 0 |
| Cc1cc(=O)[nH]c(-n2nc(C)c(CCC(=O)Nc3cc(C)on3)c2C)n1 | > 10.7 | > 10.7 | > 10.7 | > 10.7 | > 10.7 | 100 | 20 |
| CCOc1ncccc1C(=O)Nc1c(C)nc2sc(C)c(C)n2c1=O | > 10.8 | > 10.8 | > 10.8 | 0.348 (≈ 0.971 µM) | > 10.8 | 0 | 0 |
| COc1cc(NCCNC(=O)C(C)C)nc(OC)n1 | > 8.05 | > 8.05 | > 8.05 | 0.261 (≈ 0.973 µM) | > 8.05 | 0 | 0 |
| O=S(=O)(NCCNc1ccc(Nc2ccccn2)nn1)c1ccccc1C(F)(F)F | > 13.2 | 4.31 (≈ 9.83 µM) | 4.71 (≈ 10.7 µM) | > 13.2 | 5.08 (≈ 11.6 µM) | 100 | 25 |
| COc1ccccc1CNC(=O)CCc1csc(NC(=O)c2ccc(F)cc2)n1 | > 12.4 | > 12.4 | > 12.4 | > 12.4 | > 12.4 | 100 | 0 |
| Cc1cc(=O)[nH]c(-n2nc(C)c(CCC(=O)Nc3ccc(F)c(C(F)(F)F)c3)c2C)n1 | 4.25 (≈ 9.73 µM) | 5 (≈ 11.4 µM) | > 13.1 | > 13.1 | > 13.1 | 100 | 20 |
| CCOC(=O)N1CCN(C(=O)Nc2nc(CC(=O)Nc3ccc(F)c(F)c3)cs2)CC1 | > 13.6 | > 13.6 | > 13.6 | > 13.6 | > 13.6 | 100 | 20 |
| CCCCOc1ccc(C(=O)N2CCN(c3ccc(Nc4cccnc4)nn3)CC2)cc1 | 3.45 (≈ 7.98 µM) | 11.9 (≈ 27.5 µM) | 1.69 (≈ 3.91 µM) | 0.42 (≈ 0.971 µM) | > 13 | 100 | 0 |
| COc1ccccc1CCNC(=O)CCc1csc(NC(=O)c2cccs2)n1 | 3.8 (≈ 9.15 µM) | 4.19 (≈ 10.1 µM) | > 12.5 | 5.26 (≈ 12.7 µM) | 5.79 (≈ 13.9 µM) | 100 | 0 |
| O=C(CCc1csc(NC(=O)c2ccco2)n1)NCCc1c[nH]c2ccccc12 | 5.75 (≈ 14.1 µM) | > 12.3 | > 12.3 | > 12.3 | 3.18 (≈ 7.78 µM) | 100 | 0 |
| COc1ccc(C(=O)Nc2ccc(SCC(=O)N3CCCC3)nn2)c(OC)c1 | > 12.1 | > 12.1 | > 12.1 | > 12.1 | > 12.1 | 100 | 0 |
| Cc1cc(=O)[nH]c(-n2nc(-c3cccs3)cc2NC(=O)C2(c3ccc(Cl)cc3)CCCC2)n1 | 0.466 (≈ 0.971 µM) | 0.412 (≈ 0.858 µM) | 4.97 (≈ 10.4 µM) | 0.517 (≈ 1.08 µM) | 0.682 (≈ 1.42 µM) | 75 | 0 |
| Cc1cccc2sc(NC(=O)CCc3csc(NC(=O)c4ccco4)n3)nc12 | > 12.4 | > 12.4 | > 12.4 | 0.843 (≈ 2.04 µM) | > 12.4 | 100 | 0 |
| O=C(Cc1csc(Nc2cccc(Cl)c2)n1)N1CCN(C(=O)c2ccco2)CC1 | 4.55 (≈ 10.6 µM) | 4.46 (≈ 10.3 µM) | > 12.9 | 6.7 (≈ 15.5 µM) | 3.98 (≈ 9.24 µM) | 100 | 20 |
| Cc1cc(=O)n2c(-c3cccc(NC(=O)Nc4ccc(F)cc4)c3)csc2n1 | > 11.8 | > 11.8 | > 11.8 | 0.383 (≈ 0.971 µM) | > 11.8 | 0 | 0 |
| Cc1nc2sc(C)c(C)n2c(=O)c1NC(=O)CC(c1ccccc1)c1ccccc1 | > 12.5 | > 12.5 | > 12.5 | > 12.5 | > 12.5 | 100 | 0 |
| CCOCC(=O)Nc1ccc(-c2nnc(N(C)c3ccc(OC)cc3)s2)cc1 | > 12 | > 12 | > 12 | > 12 | > 12 | 100 | 0 |
| COc1ccc(-c2cn3c(C(=O)Nc4ccc(OC(F)(F)F)cc4)csc3n2)cc1 | 3.69 (≈ 8.5 µM) | 4.11 (≈ 9.49 µM) | 4.41 (≈ 10.2 µM) | 4.21 (≈ 9.71 µM) | 1.79 (≈ 4.14 µM) | 100 | 0 |
| Cc1cc(C)c(S(=O)(=O)N2CCN(c3ccc(Nc4ccncc4)nn3)CC2)cc1C | 0.782 (≈ 1.78 µM) | 3.61 (≈ 8.23 µM) | 0.473 (≈ 1.08 µM) | 4.26 (≈ 9.71 µM) | 1.94 (≈ 4.43 µM) | 0 | 0 |
| COc1ccc(-c2cn3c(C(=O)Nc4cc(C)ccc4C)csc3n2)cc1 | > 11.3 | 3.11 (≈ 8.23 µM) | > 11.3 | 5.86 (≈ 15.5 µM) | > 11.3 | 100 | 0 |
| CCOC(=O)N1CCC(NC(=O)CCc2csc(NC(=O)c3ccccc3)n2)CC1 | > 12.9 | > 12.9 | 10.6 (≈ 24.6 µM) | > 12.9 | 4.08 (≈ 9.49 µM) | 100 | 0 |
| c1ccc2c(CCNc3ncnc4[nH]ncc34)c[nH]c2c1 | 2.44 (≈ 8.76 µM) | > 8.35 | > 8.35 | > 8.35 | > 8.35 | 100 | 0 |
| COc1cc(N2CCN(C(=O)Nc3cccc(Cl)c3)CC2)nc(OC)n1 | > 11.3 | > 11.3 | > 11.3 | > 11.3 | > 11.3 | 100 | 0 |
